RORa activator: activators of orphan receptor RORA, primary screen, cell-based, luminescence; AID 560, 2006; Nuclear receptor ROR-alpha (Homo sapiens), P35398; activation, % at 10 µM; CHO-K1 Gal4-RORA LBD luciferase reporter; percent increase over mock-subtracted basal signal; hit rate 1.5% among 65,000;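 active means activation above the mean of all tested compounds plus 3 SD, cut at about 49% in these data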;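 further: 0% = DMSO-treated RORA cells and 100% = added signal equal to DMSO minus mock-transfected cells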
M1 ag: M1 muscarinic receptor agonists, primary screen, CHO-M1 cells, Fluo-4 calcium, agonist mode | Fluo-4 calcium fluorescence; hits give high values | B-score at 10 µM | hit rate 3% among 64,000 | AID 626, 2007 | Muscarinic acetylcholine receptor M1;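 active means fluorescence rise, raw or as B-score row- and column-corrected plate score, outside the 99.7% band of its plate's samples, either direction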
D1 mod: D1 CRE-luciferase signal change, two-sided – cell-based, HEK293 D1, dopamine EC30, D1 allosteric modulator project, primary screen; D(1A) dopamine receptor (Homo sapiens), P21728; dopamine EC30 potentiation; actives deviate in either direction; B-score at 10 µM; hit rate 5.9% among 58,000;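 active means luminescence count or its row- and column-corrected plate score outside the 99.7% band of the plate's sample wells, on either side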
M1 antagonist: antagonists of rat M1 muscarinic receptor; Muscarinic acetylcholine receptor M1 (Rattus norvegicus), P08482; hit rate 3.4% among 64,000; CHO-M1 cells, Fluo-4 calcium, ACh EC80 antagonist mode; hits give low values; B-score at 10 µM; AID 628, 2007;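 active means calcium fluorescence response, raw or row-and-column corrected B-score, differing from the plate sample mean either way at a set confidence level, mostly lower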
Target sequence (P08482 whole entry, looked up): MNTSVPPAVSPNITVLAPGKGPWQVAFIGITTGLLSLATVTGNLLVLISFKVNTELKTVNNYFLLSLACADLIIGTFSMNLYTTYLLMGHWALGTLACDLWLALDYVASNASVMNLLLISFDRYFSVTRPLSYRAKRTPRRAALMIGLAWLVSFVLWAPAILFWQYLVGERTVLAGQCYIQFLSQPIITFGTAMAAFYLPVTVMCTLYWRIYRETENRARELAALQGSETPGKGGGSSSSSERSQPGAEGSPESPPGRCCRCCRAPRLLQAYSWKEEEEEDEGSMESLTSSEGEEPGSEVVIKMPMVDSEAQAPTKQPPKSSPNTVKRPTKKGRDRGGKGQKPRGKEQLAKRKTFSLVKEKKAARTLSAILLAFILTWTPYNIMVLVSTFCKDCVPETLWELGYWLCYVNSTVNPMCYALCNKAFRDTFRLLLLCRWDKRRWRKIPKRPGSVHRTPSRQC
SF1 activator: activators of human SF-1, primary screen, cell-based, CHO-K1, Gal4-SF-1 LBD, luciferase luminescence. hit rate 1.9% among 65,000. Steroidogenic factor 1 (Homo sapiens), Q13285. activation, % at 10 µM. CHO-K1 Gal4-SF-1 LBD luciferase reporter; % increase over DMSO SF-1-specific signal. AID 522, 2006;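 active means activation above the mean activation of all tested compounds plus 3 SD, cut at about 50% in these data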
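Test system: transient Gal4-SF-1 LBD reporter, CHO-K1; Amount: 4,000 CHO-K1 cells per well; Doses: 10 µM only; Timing: compound exposure 20 h at 37 °C; Signal: luciferase light emission; Read-out basis: percent activation relative to DMSO median and mock-transfected background; Control set: DMSO negative control and −SF1 background wells; Replicates: one test per compound.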
mHtt clearance: clearance of mutant huntingtin inclusions, primary screen, imaging, HeLa Exon1htt(103Q)mCFP, confocal imaging | aggregate imaging; zero = plate's median compound well | inhibition, % at 1.5 µM | hit rate 0.42% among 47,000 | AID 853, 2007;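 active means inhibition of aggregate fluorescence above about 70%, also judged a hit by eye on the cell image, limit read from the data, passing the limit was not always enough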;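 further: cells exposed to compound for three days before fixation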
D1 PAM confirm: D1 receptor positive allosteric modulators, retest, confirmation, cell-based, HEK293 D1, CRE-luciferase, duplicate. shares compounds with D1 mod. luminescence at 10 µM. dopamine EC30 potentiation; hits give high values. AID 642, 2007. hit rate 88% among 2,200;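 active means luminescence in either of two replicates above the same-plate mean plus 3 SD of the low-dose dopamine control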
D1 ag no DA: D1 receptor agonism without dopamine, confirmation, mechanism study for D1 allosteric modulator project, cell-based, HEK293 D1, CRE-luciferase, secondary assay 1; shares compounds with D1 mod; hit rate 0.8% among 1,900; luminescence, no dopamine; hits give high values; luminescence at 10 µM; AID 646, 2007; in the data active means luminescence above about 3900
Isoprot counter: counter-screen for D1 modulators: isoproterenol response in HEK293 cells; shares compounds with D1 mod; HEK293 D1 CRE-luciferase, isoproterenol EC30 counter-screen; calls only at 10 µM; hit rate 63% among 2,200;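 active means luminescence in either replicate above plate mean of wells with a partly effective reference agonist dose plus 3 SD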;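 further: isoproterenol raises cAMP through native beta-adrenoceptor Gs so signal bypasses D1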
Numbers without * were called inactive; i = inactive; nt = no result shown; + = active, no number. Only some compounds are listed: those with a hit (about 11% of all), similar ones and a draw of the others.

SMILES | RORa activator | M1 ag | D1 mod | M1 antagonist | SF1 activator | mHtt clearance | D1 PAM confirm | D1 ag no DA | Isoprot counter
Nc1nc(NC(=O)c2ccco2)nn1-c1ccccc1 | 1 | 0.18 | 0.015 | 0.085 | 29 | nt | nt | nt | nt
COc1cc(N/C(=N/S(=O)(=O)c2ccccc2)c2ccccc2)ncn1 | 16 | 0.52 | 6.4* | -0.61 | 49 | 31 | 14612* | 1720 | i
CCCCOc1ccc(CC(=O)NO)cc1 | 2 | 0.015 | 33* | 0.2 | 4 | nt | 18936* | nt | +
CCn1ccc(C(=O)Nc2ccc(N(C)C(C)=O)cc2)n1 | 13 | 0.36 | 2.4* | -0.17 | 38 | nt | 5156 | 1532 | i
O=C(NC1CCCc2ccccc21)C1CCN(c2c(N3CCCC3)c(=O)c2=O)CC1 (configuration not stated) | 6 | -0.15 | 0.38 | 1.3 | 12 | nt | nt | nt | nt
CCCCN=CC1=C(O)C(C(=O)OC)C(C)(C)CC1=O (configuration not stated) | -1 | 1.4 | -0.089 | -1.6 | -18 | 34 | nt | nt | nt
CC(C)C(c1nnnn1C(C)(C)C)N1CCN(c2cccc(Cl)c2)CC1 (configuration not stated) | -14 | 0.68 | -1.1 | 1.1 | -1 | 5 | nt | nt | nt
N#Cc1c(SCC(N)=O)nsc1SCc1ccccc1Cl | 13 | -0.29 | 5.6* | 0.069 | 5 | nt | 5884* | nt | +
CC(=O)c1ccc(-n2nncc2C)cc1 | -2 | 0.23 | nt | 0.73 | 1 | 35 | nt | nt | nt
Cc1ccc(C)c(NC(=O)c2nnn(Cc3ccccc3)c2N)c1 | -6 | 0.67 | 0.072 | -0.18 | 19 | nt | nt | nt | nt
Cc1cc(NC(=O)COc2nnc(-c3ccccc3)c3ccccc23)no1 | 5 | -0.073 | 5.5* | 0.35 | -6 | nt | 6684* | 1432 | i
COc1cc(-c2c(C#N)c(N)nc(SCc3ccncc3)c2C#N)cc(OC)c1OC | -13 | 0.28 | 0.26 | 0.15 | -12 | nt | nt | nt | nt
Cc1cc(C)cc(Nc2ncc3c(n2)CC(c2ccco2)CC3=O)c1 (configuration not stated) | -14 | 0.31 | 4.7* | 0.47 | -11 | nt | 7924* | 1512 | +
c1ccc(C2=Nn3c(nnc3-c3ccncc3)SC2)cc1 | -24 | 0.77 | 2.9* | 0.96 | 14 | nt | 9856* | 1576 | i
O=C(c1cc2nc(-c3ccco3)cc(C(F)(F)F)n2n1)N1CCc2ccccc2C1 | -5 | 0.052 | 0.68 | 0.033 | -13 | nt | nt | nt | nt
Cc1ccc(C)c(N2CCN(c3cc(C)nc4nnnn34)CC2)c1 | 4 | -0.074 | 0.92 | -0.32 | -21 | nt | nt | nt | nt
Cc1cccc(OCc2nnc(NC(=O)Cc3cccs3)s2)c1 | nt | nt | nt | nt | nt | -5 | nt | nt | nt
COc1ccc(OC)c(C2CC(=O)c3c([nH]c(C(=O)OC(C)C)c3C)C2)c1 (configuration not stated) | -22 | 1.5 | 2.8* | 0.16 | -28 | nt | 9020* | 2012 | +
O=c1oc(-c2cccs2)nc2sc3c(c12)CCCCC3 | -3 | -0.13 | -1.6 | 0.31 | 5 | -33 | nt | nt | nt
CCOC(=O)c1c(NC(=O)OC)sc(C(=O)N(CC)CC)c1C | -9 | 0.079 | 4.2* | 0.43 | 4 | -181 | 8956* | 1472 | +
CC(=O)Nc1ccc(Oc2cc(C#N)c(C#N)cc2N2CCCCCC2)cc1 | 13 | -0.92 | 4.9* | 0.12 | -26 | 11 | 8364* | 1744 | +
